Assay results published in ChEMBL document CHEMBL5705886, “GSK1070916, a potent Aurora B/C kinase inhibitor with broad antitumor activity in tissue culture cells and human tumor xenograft models” (Mol Cancer Ther, 2009).
Calls of active or inactive are those of the source. The calls are words filed in the database; no cut-off is given here.

Experiments:
COLO 201 = assay: Antiproliferative activity against human COLO201 cells assessed as inhibition of cell viability measured for 6 to 7 days by cell titer glo assay; assay type: functional, cell-based
Summary of the method: (§1)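 Tumor lines plated in recommended growth media, overnight at 37°C, 5% CO2, then given serial dilutions; a T=0 plate read with CellTiter-Glo at dosing. After 6–7 d of exposure, viability read by CellTiter-Glo luminescence. No-cell wells subtracted, data expressed as % of DMSO control.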

LoVo = assay: Antiproliferative activity against human LoVo cells assessed as inhibition of cell viability measured for 6 to 7 days by cell titer glo assay; assay type: functional, cell-based
Summary of the method: (§2)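 Cells seeded in recommended growth medium, incubated overnight at 37°C in 5% CO2, then exposed to serial dilutions of inhibitor for 6–7 d. A parallel plate was read with CellTiter-Glo at compound addition as a T=0 value. The luminescent viability readout had no-cell background subtracted and was expressed as % of DMSO control.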

DLD-1 = assay: Antiproliferative activity against human DLD-1 cells assessed as inhibition of cell viability measured for 6 to 7 days by cell titer glo assay; assay type: functional, cell-based; summary of the method: as §1
MX1 = assay: Antiproliferative activity against human MX1 cells assessed as inhibition of cell viability measured for 6 to 7 days by cell titer glo assay; assay type: functional, cell-based; summary of the method: as §2
MCF7 = assay: Antiproliferative activity against human MCF7 cells assessed as inhibition of cell viability measured for 6 to 7 days by cell titer glo assay; assay type: functional, cell-based; summary of the method: as §2
HN5 = assay: Antiproliferative activity against human HN5 cells assessed as inhibition of cell viability measured for 6 to 7 days by cell titer glo assay; assay type: functional, cell-based; summary of the method: as §2
MIA PaCa-2 = assay: Antiproliferative activity against human Mia PaCa cells assessed as inhibition of cell viability measured for 6 to 7 days by cell titer glo assay; assay type: functional, cell-based; summary of the method: as §2
[1] = Antiproliferative activity against human A375P cells assessed as inhibition of cell viability measured for 6 to 7 days by cell titer glo assay; assay type: functional, cell-based; summary of the method: as §1
SW 954 = assay: Antiproliferative activity against human SW 954 cells assessed as inhibition of cell viability measured for 6 to 7 days by cell titer glo assay; assay type: functional, cell-based
Summary of the method: (§3)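 Cells seeded in recommended growth medium, held overnight at 37°C in 5% CO2, then exposed to serial dilutions of inhibitor for 6–7 d. A time-zero plate was read with CellTiter-Glo at dosing. Luminescent viability read at the end. No-cell wells subtracted as background, data expressed as percent of DMSO control.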

[2] = Antiproliferative activity against human MV-522 cells assessed as inhibition of cell viability measured for 6 to 7 days by cell titer glo assay; assay type: functional, cell-based; conditions: MV522; summary of the method: as §2
RPMI-8226 = assay: Antiproliferative activity against human RPMI-8226 cells assessed as inhibition of cell viability measured for 6 to 7 days by cell titer glo assay; assay type: functional, cell-based; summary of the method: as §3
OCI-LY19 = assay: Antiproliferative activity against human OCILY19 cells assessed as inhibition of cell viability measured for 6 to 7 days by cell titer glo assay; assay type: functional, cell-based; summary of the method: as §3
Pfeiffer = assay: Antiproliferative activity against human Pfeiffer cells assessed as inhibition of cell viability measured for 6 to 7 days by cell titer glo assay; assay type: functional, cell-based; summary of the method: as §3
DOHH-2 = assay: Antiproliferative activity against human DOHH-2 cells assessed as inhibition of cell viability measured for 6 to 7 days by cell titer glo assay; assay type: functional, cell-based; summary of the method: as §1
JIYOYE = assay: Antiproliferative activity against human JIYOYE cells assessed as inhibition of cell viability measured for 6 to 7 days by cell titer glo assay; assay type: functional, cell-based; summary of the method: as §2
RPMI-6666 = assay: Antiproliferative activity against human RPMI-6666 cells assessed as inhibition of cell viability measured for 6 to 7 days by cell titer glo assay; assay type: functional, cell-based; summary of the method: as §3
[3] = Antiproliferative activity against human OCI-M1 cells assessed as inhibition of cell viability measured for 6 to 7 days by cell titer glo assay; assay type: functional, cell-based; summary of the method: as §3
GDM-1 = assay: Antiproliferative activity against human GDM-1 cells assessed as inhibition of cell viability measured for 6 to 7 days by cell titer glo assay; assay type: functional, cell-based; summary of the method: as §1
CMK = assay: Antiproliferative activity against human CMK cells assessed as inhibition of cell viability measured for 6 to 7 days by cell titer glo assay; assay type: functional, cell-based; summary of the method: as §1
BV-173 = assay: Antiproliferative activity against human BV-173 cells assessed as inhibition of cell viability measured for 6 to 7 days by cell titer glo assay; assay type: functional, cell-based; summary of the method: as §1
KU812 cell line = assay: Antiproliferative activity against human KU812 cell line assessed as inhibition of cell viability measured for 6 to 7 days by cell titer glo assay; assay type: functional, cell-based; summary of the method: as §2
A549 = assay: Effect on cell cycle distribution in human A549 cells assessed as increase in sub-2N DNA content at 2 to 5000 nM incubated for 24 to 72 hrs by flow cytometry based analysis; assay type: functional; conditions: dose 2-5000 nM, time 24-72 hrs
HL-60 [4] = assay: Antitumor activity in human HL-60 cells xenografted in SCID mouse assessed as reduction in tumor growth at 100 mg/kg, ip administered once daily for 5 consecutive days with 2 days off scheduled for 2 cycles measured upto 60 days; assay type: functional, organism-based; conditions: time 60.0 day
SW-620 = assay: Antitumor activity in human SW620 cells xenografted in SCID mouse assessed as reduction in tumor growth at 25 to 100 mg/kg, ip administered once daily for 5 consecutive days with 2 days off scheduled for 3 cycles measured upto 60 days; assay type: functional, organism-based; conditions: dose 25-100 mg/kg, time 60.0 day
[5] = Toxicity in SCID nude mouse xenografted with human NCI-H460 cells assessed as drug tolerance at 25 to 100 mg/kg, ip administered once daily for 5 consecutive days with 2 days off scheduled for 3 cycles measured upto 60 days; assay type: organism-based; conditions: in vivo, 1440 h, dose 25-100 mg/kg, time < 60 day
[6] = Toxicity in SCID nude mouse xenografted with human NCI-H460 cells assessed as body weight loss at 25 to 100 mg/kg, ip administered once daily for 5 consecutive days with 2 days off scheduled for 3 cycles measured upto 60 days relative to control; assay type: organism-based; conditions: in vivo, 1440 h, dose 25-100 mg/kg, time < 60 day
[7] = Toxicity in SCID nude mouse xenografted with human COLO 205 cells assessed as body weight loss at 25 to 100 mg/kg, ip administered once daily for 5 consecutive days with 2 days off scheduled for 2 cycles measured upto 60 days relative to control; assay type: organism-based; conditions: in vivo, 1440 h, dose 25-100 mg/kg, time < 60 day
[8] = Toxicity in SCID nude mouse xenografted with human HL-60 cells assessed as body weight loss at 100 mg/kg, ip administered once daily for 5 consecutive days with 2 days off scheduled for 2 cycles measured upto 60 days; assay type: organism-based; conditions: in vivo, 1440 h, time < 60 day
HL-60 [9] = assay: Antitumor activity in human HL-60 cells xenografted in SCID mouse assessed as median survival time at 25 mg/kg, ip administered once daily for 5 consecutive days with 2 days off scheduled for 2 cycles measured upto 120 days; assay type: functional; conditions: time <= 120 day
[10] = molecular target: Aurora kinase C (Homo sapiens) (UniProt Q9UQB9); assay: Binding affinity to Aurora C (unknown origin) assessed as dissociation half life
MV-4-11 (human) = assay: Antitumor activity in human MV-4-11 cells xenografted in NOD-SCID mouse assessed as median survival time at 20 mg/kg, ip administered once daily for 5 consecutive days with 2 days off scheduled for 3 cycles measured upto 120 days; conditions: time <= 120 day
COLO 205 = assay: Antitumor activity in human COLO 205 cells xenografted in nude mouse assessed as reduction in tumor growth at 25 to 100 mg/kg, ip administered once daily for 5 consecutive days with 2 days off scheduled for 2 cycles measured upto 60 days; conditions: dose 25-100 mg/kg, time 60.0 day

Chain of Aurora kinase C (Homo sapiens) (Q9UQB9 whole entry): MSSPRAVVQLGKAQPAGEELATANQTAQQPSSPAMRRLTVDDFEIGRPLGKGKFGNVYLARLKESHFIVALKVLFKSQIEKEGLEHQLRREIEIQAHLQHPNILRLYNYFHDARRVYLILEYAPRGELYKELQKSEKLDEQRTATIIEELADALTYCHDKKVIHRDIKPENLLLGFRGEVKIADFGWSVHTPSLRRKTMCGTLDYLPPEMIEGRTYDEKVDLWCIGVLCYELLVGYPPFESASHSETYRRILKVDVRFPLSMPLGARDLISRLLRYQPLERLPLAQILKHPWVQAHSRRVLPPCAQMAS

`CCn1cc(-c2ccnc3[nH]c(-c4cccc(CN(C)C)c4)cc23)c(-c2ccc(NC(=O)N(C)C)cc2)n1` [GSK-1070916] showed an EC50 (COLO 201) of 2 nM, an EC50 (LoVo) of 7 nM and an EC50 (DLD-1) of 28 nM. For the same compound, the EC50 (MX1) was 8 nM, the EC50 (MCF7) was 13 nM and the EC50 (HN5) was 10 nM. For the same compound, the EC50 (MIA PaCa-2) was 3 nM, the EC50 [1] was 7 nM and the EC50 (SW 954) was 11 nM. For the same compound, the EC50 [2] was 13 nM, the EC50 (RPMI-8226) was 11 nM and the EC50 (OCI-LY19) was 4 nM. It also gave an EC50 (Pfeiffer) of 4 nM, an EC50 (DOHH-2) of 14 nM and an EC50 (JIYOYE) of 5 nM. For the same compound, the EC50 (RPMI-6666) was 10 nM, the EC50 [3] was 20 nM and the EC50 (GDM-1) was 21 nM. It also gave an EC50 (CMK) of 27 nM, an EC50 (BV-173) of 5 nM and an EC50 (KU812 cell line) of 8 nM. For the same compound, the Activity (A549) was “Active”, the Activity (HL-60 [4]) was “Active” and the Activity (SW-620) was “inactive”. For the same compound, the Activity [5] was “Non-Toxic”, the Activity [6] was < 15% and the Activity [7] was < 15%. For the same compound, the Activity [8] was “Toxic”, the MST (HL-60 [9]) was 57 days and the T1/2 [10] was 4.5 h. For the same compound, the MST (MV-4-11 (human)) was 103 days and the Activity (COLO 205) was “inactive”.
